Results from article PMC12830962 (Nature Communications, 2025).
Ends that are not written are not given here. * marks the point of attachment. Biotin = O=C1N[C@H]2[C@H](CS[C@H]2CCCCC(=O)*)N1; Ahx = NCCCCCC(=O)O

T1: Gal4-PPARα (PPARα-LBD) (Homo sapiens, UniProt Q07869)
T1 sequence (Q07869 239-466 limits assumed): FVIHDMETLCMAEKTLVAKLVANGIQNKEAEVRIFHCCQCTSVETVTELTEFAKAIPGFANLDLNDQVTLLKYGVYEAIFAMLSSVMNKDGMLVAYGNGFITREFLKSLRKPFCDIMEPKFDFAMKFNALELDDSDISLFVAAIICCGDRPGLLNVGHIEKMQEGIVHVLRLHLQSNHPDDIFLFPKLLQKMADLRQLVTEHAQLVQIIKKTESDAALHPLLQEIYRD

T2: His-hPPARγ-LBD (PPARγ2 residues 231–505) (human, UniProt P37231-1 231-505)
T2 sequence (looked up): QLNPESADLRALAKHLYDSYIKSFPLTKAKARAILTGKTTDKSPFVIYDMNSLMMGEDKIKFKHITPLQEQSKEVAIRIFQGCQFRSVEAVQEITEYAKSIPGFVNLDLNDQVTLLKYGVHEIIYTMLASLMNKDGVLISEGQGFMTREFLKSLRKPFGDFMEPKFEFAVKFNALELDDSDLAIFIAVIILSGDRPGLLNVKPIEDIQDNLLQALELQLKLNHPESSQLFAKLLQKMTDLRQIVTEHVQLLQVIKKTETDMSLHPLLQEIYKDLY


Assays:
[1] = tested on: human adipocytes from a type 2 diabetic donor (PT5022); assay: Glucose uptake assay, adipocytes from type 2 diabetic donor; assay type: cell-based; details: 100 nM insulin
Outline: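 Adipocytes from a type 2 diabetic donor were differentiated from preadipocytes and exposed on day 7 to test compound in DMEM with 0.2% BSA for 24 h. Uptake was read by luminescence (Glucose Uptake-Glo).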

[2] = target: T1, Gal4-PPARα (PPARα-LBD); assay: Gal4-PPARα LBD::UAS-luciferase reporter cotransfection assay in HEK293T cells; assay type: cell-based; details: 1 μΜ compound
Outline: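 HEK293T cells were seeded at 3.3 × 10^6 per 10-cm plate. After 24 h they were PEI-transfected with 8 μg total DNA, Gal4-PPAR LBD plasmid and UAS-luciferase reporter at 1:1. After a further 24 h, cells were replated at 10,000 cells/well in 384-well plates, left 3 h, then given test compound or DMSO for 18 h. Luciferase was read with Britelite Plus.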

[3] = target: T2, His-hPPARγ-LBD (PPARγ2 residues 231–505); assay: AlphaScreen or HTRF

| PPARα activation compared to that observed with GW7647 treatment [2] | binding result [3] | Molecule | insulin-stimulated glucose uptake compared to DMSO [1] |
| --- | --- | --- | --- |
|  |  | CN(CCOc1ccc(CC2SC(=O)NC2=O)cc1)c1ccccn1 (stereo not shown) [Rosi, rosiglitazone] | significantly enhanced |
| ~ 45% |  | Cc1c(C)n(Cc2cccc(OC(C)(C)C(=O)O)c2)c2ccc(C(=O)N[C@@H](C)c3ccc(C(C)(C)C)cc3)cc12 [SR10171] | significantly enhanced |
|  | binds | {Biotin-Ahx}-LTERHKILHRLLQEGSPSD [biotin-Ahx-SRC1-2 coactivator peptide] |  |
